ChEMBL document CHEMBL1134674, “Acetylcholinesterase inhibitors: SAR and kinetic studies on omega-[N-methyl-N-(3-alkylcarbamoyloxyphenyl)methyl]aminoalkoxyaryl derivatives” (J Med Chem, 2001)

Key:
Acetylcholinesterase = Acetylcholinesterase (Homo sapiens, UniProt P22303); assay: In vitro inhibition of human erythrocyte Acetylcholinesterase.
Cholinesterase = Cholinesterase (Homo sapiens, UniProt P06276); assay: In vitro inhibition of human serum Butyrylcholinesterase.
[1] = Compound was evaluated for rate constant (K5); type: ADME
[2] = Compound was evaluated for rate constant (K3); type: ADME
[3] = Compound was evaluated for equilibrium constant; type: ADME
In short: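 Stopped-time carbamoylation assay with human erythrocyte AChE and inhibitor at five concentrations in pH 8.0 assay buffer at 37 °C. After a few minutes, residual ATCh hydrolysis was read at 412 nm against a parallel no-inhibitor control. Fit R = R0·exp(−kobs·t) + R∞ gave kobs; KC came from the slope/intercept ratio of double-reciprocal kobs versus [I] plots.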

Acetylcholinesterase, sequence (P22303 whole entry): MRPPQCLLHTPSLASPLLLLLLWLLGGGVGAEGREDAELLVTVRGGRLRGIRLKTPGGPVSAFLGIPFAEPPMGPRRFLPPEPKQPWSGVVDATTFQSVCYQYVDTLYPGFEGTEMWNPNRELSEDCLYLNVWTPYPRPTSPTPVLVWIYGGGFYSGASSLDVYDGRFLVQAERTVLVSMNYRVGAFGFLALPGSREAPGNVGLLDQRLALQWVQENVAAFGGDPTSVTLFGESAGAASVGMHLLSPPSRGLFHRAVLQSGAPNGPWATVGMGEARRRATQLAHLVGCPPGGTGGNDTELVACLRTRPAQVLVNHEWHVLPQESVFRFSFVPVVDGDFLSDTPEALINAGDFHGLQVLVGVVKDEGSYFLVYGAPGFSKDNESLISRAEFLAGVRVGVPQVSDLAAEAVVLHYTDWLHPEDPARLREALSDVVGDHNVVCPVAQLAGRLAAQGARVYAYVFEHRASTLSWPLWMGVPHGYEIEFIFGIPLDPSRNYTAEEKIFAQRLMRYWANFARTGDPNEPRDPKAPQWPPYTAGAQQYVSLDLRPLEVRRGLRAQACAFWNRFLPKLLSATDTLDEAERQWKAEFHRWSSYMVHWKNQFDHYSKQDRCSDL
Cholinesterase, sequence (P06276 whole entry): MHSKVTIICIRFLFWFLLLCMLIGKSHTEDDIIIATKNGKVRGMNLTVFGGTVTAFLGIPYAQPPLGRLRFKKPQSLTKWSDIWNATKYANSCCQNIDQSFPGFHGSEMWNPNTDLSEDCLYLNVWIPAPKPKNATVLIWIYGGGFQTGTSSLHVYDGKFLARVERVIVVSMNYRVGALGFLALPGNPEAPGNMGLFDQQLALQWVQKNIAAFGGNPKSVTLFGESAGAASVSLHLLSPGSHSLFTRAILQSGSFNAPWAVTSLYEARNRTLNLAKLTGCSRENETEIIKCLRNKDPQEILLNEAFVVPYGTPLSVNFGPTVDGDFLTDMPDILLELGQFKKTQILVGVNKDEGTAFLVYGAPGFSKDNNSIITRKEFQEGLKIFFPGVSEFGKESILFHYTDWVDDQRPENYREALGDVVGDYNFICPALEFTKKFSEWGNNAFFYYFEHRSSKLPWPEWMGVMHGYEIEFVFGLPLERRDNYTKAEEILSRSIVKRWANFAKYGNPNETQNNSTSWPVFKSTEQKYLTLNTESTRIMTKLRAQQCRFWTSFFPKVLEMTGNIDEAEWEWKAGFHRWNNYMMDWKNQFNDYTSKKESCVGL

SMILES	IC50 (Acetylcholinesterase)	IC50 (Cholinesterase)	K5 [1]	K3 [2]	Kc [3]
CNC(=O)Oc1cccc(CN(C)CCCOc2ccc(-c3ccccc3)cc2)c1	54.6 nM	42.6 nM			
CNC(=O)Oc1cccc(CN(C)CCCCCCCCCCOc2ccc3c(=O)c4ccccc4oc3c2)c1	21.8 nM	31.6 nM			
CNC(=O)Oc1cccc(CN(C)CCCCCCOc2ccc3c(=O)c4ccccc4oc3c2)c1	1.4 nM	13.9 nM	0.77 h⁻¹	2.3 min⁻¹	6.4 nM
CN(CCCOc1ccc2c(=O)c3ccccc3oc2c1)Cc1cccc(OC(=O)NCCCCCCCN2CCOCC2)c1	26.2 nM	4.9 nM		0.11 min⁻¹	27.2 nM
CNC(=O)Oc1cccc(CN(C)CCCCCCCCCOc2ccc3c(=O)c4ccccc4oc3c2)c1	11.7 nM	48.3 nM			
CN(CCCOc1ccc2c(=O)c3ccccc3oc2c1)Cc1cccc(OC(=O)NCCCCCCN2CCOCC2)c1	21.1 nM	7.5 nM			
CNC(=O)Oc1cccc(CN(C)CCCOc2ccc(C(=O)c3ccccc3)cc2)c1	5.4 nM	24.5 nM			
CNC(=O)Oc1cccc(CN(C)CCCOc2cccc(Cc3ccccc3)c2)c1		22.1 nM			
CNC(=O)Oc1cccc(CN(C)CCCCCCCCOc2ccc3c(=O)c4ccccc4oc3c2)c1	6.8 nM	25.2 nM			
CNC(=O)Oc1ccc2c(c1)CN(CCCOc1ccc3c(=O)c4ccccc4oc3c1)CC2	12.4 nM	34.1 nM			
CNC(=O)Oc1cccc(CN(C)CC#CCOc2ccc3c(=O)c4ccccc4oc3c2)c1	210 nM	529 nM			
CNC(=O)Oc1cccc(CN(C)CCCCCCCOc2ccc3c(=O)c4ccccc4oc3c2)c1	0.32 nM	16.5 nM			
CNC(=O)Oc1cccc(CN(C)CCCOc2ccccc2)c1	79.6 nM	24.8 nM			
CN(CCCOc1ccc2c(=O)c3ccccc3oc2c1)Cc1cccc(OC(=O)NCCCCCCCCN2CCOCC2)c1	27.4 nM	3.9 nM			
CNC(=O)Oc1ccc2c(c1)[C@]1(C)CCN(C)[C@@H]1N2C [PHYSOSTIGMINE]			0.43 h⁻¹	0.41 min⁻¹	33.5 nM
CN(CCCOc1ccc2c(=O)c3ccccc3oc2c1)Cc1cccc(OC(=O)NCCCCCCCCCN2CCOCC2)c1	29.3 nM				
CNC(=O)Oc1cccc(CN(C)CCCOc2ccc3ccccc3c2)c1	82.6 nM	205 nM			
